Data reported in ChEMBL document CHEMBL4043143, “2-N-Arylthiazole inhibitors of Mycobacterium tuberculosis” (Bioorg Med Chem Lett, 2017).
pIC50: −log10 of the molar value. Converted amounts (≈) assume the structure as drawn. The source made the active and inactive calls. The calls are words filed in the database; no cut-off is given here.

Columns and labels:
[1] = Metabolic stability in rat liver microsomes assessed as compound remaining at 1 uM measured after 30 mins; type: ADME, microsome; details: read-out: Stability
[2] = tested on: Mycobacterium tuberculosis; test: Antitubercular activity against Mycobacterium tuberculosis H37Ra infected in THP-1 macrophages measured after 5 days post infection by luciferase reporter gene assay; type: functional; details: THP-1, 120 h
Method in brief: (§1)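 Firefly luciferase reporter Mtb infected THP-1 cells. Bacterial growth was read by luminescence five days post-infection, and the value was reported as the 50% inhibitory concentration. The assay medium used glucose and glycerol as the carbon source.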

[3] = tested on: Mycobacterium tuberculosis; test: Antitubercular activity against Mycobacterium tuberculosis H37Rv BSL3 infected in THP-1 macrophages under anaerobic condition after 5 days post infection by luciferase reporter gene assay; type: functional; details: H37Rv BSL3, THP-1, 120 h
[4] = tested on: Mycobacterium tuberculosis; test: Antitubercular activity against Mycobacterium tuberculosis H37Ra BSL2 cultured in broth; type: functional
Method in brief: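 BSL2 H37Ra broth assay. MIC was taken as the concentration (μM) giving 70% growth inhibition versus control wells.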

[5] = tested on: Mycobacterium tuberculosis; test: Antitubercular activity against Mycobacterium tuberculosis Erdman BSL3 infected in THP-1 macrophages using middlebrook 7H9 broth media after 5 days post infection by luciferase reporter gene assay; type: functional, Mycobacterium tuberculosis str. Erdman = ATCC 35801; details: BSL3, 120 h
[6] = tested on: Mycobacterium tuberculosis; test: Antitubercular activity against Mycobacterium tuberculosis H37Ra BSL2 infected in THP-1 macrophages after 5 days post infection by luciferase reporter gene assay; type: functional; details: H37Ra BSL2, THP-1, 120 h; method in brief: as §1
[7] = tested on: Mycobacterium tuberculosis; test: Antitubercular activity against Mycobacterium tuberculosis H37Rv BSL3 infected in THP-1 macrophages using middlebrook 7H12 broth media after 5 days post infection by luciferase reporter gene assay; type: functional; details: H37Rv BSL3, THP-1, 120 h
[8] = tested on: Mycobacterium tuberculosis; test: Antitubercular activity against Mycobacterium tuberculosis Erdman BSL3 infected in THP-1 macrophages using middlebrook 7H12 broth media after 5 days post infection by luciferase reporter gene assay; type: functional, Mycobacterium tuberculosis str. Erdman = ATCC 35801; details: BSL3, THP-1, 120 h
[9] = tested on: Mycobacterium tuberculosis; test: Antitubercular activity against Mycobacterium tuberculosis Erdman BSL3 infected in BALB/c mouse assessed as reduction in colony forming units in lung homogenates at 100 mg/kg administered daily via oral gavage for 5 days per week for 4 weeks; type: functional, organism-based; details: Mycobacterium tuberculosis str. Erdman = ATCC 35801
Method in brief: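 BALB/c mice were infected intranasally with 10^6 cfu of the Erdman isolate, six mice per group. Dosing was 100 mg/kg daily, 5 days/week, for four weeks. Lung homogenates were plated for cfu. An early-control group was killed at the start of therapy to set the infection load, and a late-control group marked the endpoint and confirmed virulence. Rifampin at 10 mg/kg was the positive control.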

Mus musculus = test: Dose normalized AUC in mouse at 3 mg/kg, po or 1 mg/kg, iv; type: ADME, organism-based; details: in vivo
Method in brief: (§2)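 Mouse pharmacokinetics after 3 mg/kg oral or 1 mg/kg intravenous dosing. Clearance is in mL/min/kg. AUC is in μg*h/mL, with oral exposure normalised to the actual dose.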

[10] = Half life in mouse at 3 mg/kg, po or 1 mg/kg, iv; type: ADME, organism-based; details: in vivo; method in brief: as §2
[11] = Clearance in mouse at 1 mg/kg, iv; type: ADME, organism-based; details: in vivo; method in brief: as §2
[12] = tested on: Mycobacterium tuberculosis; test: Antitubercular activity against Mycobacterium tuberculosis H37Rv BSL3 infected in THP-1 macrophages using middlebrook 7H9 broth media after 5 days post infection by luciferase reporter gene assay; type: functional; details: H37Rv BSL3, THP-1, 120 h

## CCC(O)Cc1ccc(Nc2nc(C)cs2)cc1 (stereo not drawn)
[1]
  remaining at 0.5 h, 1 µM: 1%
[2]
  pIC50: 6.40

## CCCCc1ccc(Nc2nc(C)cs2)cc1
[3]
  pIC50: 4.92
[4]
  MIC70: 0.04 µM (≈ 0.00986 µg/mL)
[1]
  remaining at 0.5 h, 1 µM: 1%
[5]
  MIC90: 7 µM (≈ 1.72 µg/mL)
[6]
  pIC50: 7.40
[2]
  pIC50: > 8.30
[7]
  pIC50: 4.33
[8]
  pIC50: < 4.00
[9]
  Activity: inactive

## CCCCCc1ccc(Nc2nc(C)cs2)cc1
[1]
  remaining at 0.5 h, 1 µM: 3%
[2]
  pIC50: 7.40

## O=C(O)Cc1csc(Nc2ccc(OCCC(F)(F)F)cc2)n1
Mus musculus
  AUC/dose: 15 µg·h/mL
[10]
  half-life: 1.6 h
[11]
  clearance: 1.5 mL/min/kg
[2]
  pIC50: 6.57

## CCCCc1ccc(Nc2nc(CC(=O)O)c(C)s2)cc1
Mus musculus
  AUC/dose: 4.8 µg·h/mL
[10]
  half-life: 1.1 h
[11]
  clearance: 7 mL/min/kg
[2]
  pIC50: 7.00

## Cc1csc(Nc2ccc(COCC(F)(F)F)cc2)n1
[1]
  remaining at 0.5 h, 1 µM: 1%
[2]
  pIC50: > 7.40

## CCCCCCc1ccc(Nc2nc(C)cs2)cc1
[2]
  pIC50: 7.30

## CCCOc1ccc(Nc2nc(C)cs2)cc1
[1]
  remaining at 0.5 h, 1 µM: 4%
[2]
  pIC50: 6.82

## CCC(C)c1ccc(Nc2nc(CC(=O)O)cs2)cc1 (racemic)
[3]
  pIC50: 4.02
[4]
  MIC70: 0.16 µM (≈ 0.0465 µg/mL)
Mus musculus
  AUC/dose: 14.4 µg·h/mL
[10]
  half-life: 2.8 h
[5]
  MIC90: 6.3 µM (≈ 1.83 µg/mL)
[12]
  pIC50: 5.03
[11]
  clearance: 3 mL/min/kg
[6]
  pIC50: 7.15
[2]
  pIC50: 7.15
[7]
  pIC50: < 4.00
[8]
  pIC50: < 4.00
[9]
  Activity: inactive

## CCCCc1ccc(Nc2nc(CC(N)=O)cs2)cc1
[2]
  pIC50: 6.07

## CO[C@H]1/C=C/O[C@@]2(C)Oc3c(C)c(O)c4c(O)c(c(/C=N/N5CCN(C)CC5)c(O)c4c3C2=O)NC(=O)/C(C)=C\C=C\[C@H](C)[C@H](O)[C@@H](C)[C@@H](O)[C@@H](C)[C@H](OC(C)=O)[C@@H]1C [RIFAMPIN]
[4]
  MIC70: 0.08 µM (≈ 0.0658 µg/mL)
[6]
  pIC50: 7.52

## Cc1csc(Nc2ccc(CCN(C)C)cc2)n1
[2]
  pIC50: < 4.70

## CCNCc1ccc(Nc2nc(C)cs2)cc1
[1]
  remaining at 0.5 h, 1 µM: 0%
[2]
  pIC50: < 4.70

## CCC(C)c1ccc(Nc2nc(C)cs2)cc1 (stereo not drawn)
[1]
  remaining at 0.5 h, 1 µM: 0%
[2]
  pIC50: > 7.40

## CCCCc1ccc(Nc2nc(C(=O)O)cs2)cc1
[2]
  pIC50: < 4.70

## Cc1csc(Nc2ccc(C(C)(C)O)cc2)n1
[1]
  remaining at 0.5 h, 1 µM: 12%
[2]
  pIC50: 7.22

## Cc1csc(Nc2ccc(OC3CCCC3)cc2)n1
[1]
  remaining at 0.5 h, 1 µM: 10%
[2]
  pIC50: 7.15

## Cc1csc(Nc2ccc(C(C)C)cc2)n1
[1]
  remaining at 0.5 h, 1 µM: 0%
[2]
  pIC50: 8.00

## Cc1csc(Nc2ccc(C(C)(C)C)cc2)n1
[1]
  remaining at 0.5 h, 1 µM: 0%
[2]
  pIC50: > 7.40

## Cc1csc(Nc2ccc(OCCO)cc2)n1
[1]
  remaining at 0.5 h, 1 µM: 73%
[2]
  pIC50: 5.50

## CCCCc1ccc(Nc2nc(C(C)(C)C(=O)O)cs2)cc1
Mus musculus
  AUC/dose: 1.4 µg·h/mL
[10]
  half-life: 5 h
[11]
  clearance: 18 mL/min/kg
[2]
  pIC50: 6.85

## CCCCc1ccc(Nc2nc(CC(=O)O)c(Cl)s2)cc1
[3]
  pIC50: 5.25
[4]
  MIC70: 0.39 µM (≈ 0.127 µg/mL)
Mus musculus
  AUC/dose: 6 µg·h/mL
[10]
  half-life: 1.1 h
[5]
  MIC90: 12.5 µM (≈ 4.06 µg/mL)
[12]
  pIC50: 5.20
[11]
  clearance: 5 mL/min/kg
[6]
  pIC50: 7.15
[2]
  pIC50: 7.15
[7]
  pIC50: < 4.00
[8]
  pIC50: 4.27
[9]
  Activity: inactive

## Cc1ccc(Nc2nc(C)cs2)cc1
[2]
  pIC50: < 4.70

## CCc1ccc(Nc2nc(C)cs2)cc1
[1]
  remaining at 0.5 h, 1 µM: 0%
[2]
  pIC50: 6.92

## CCCCc1ccc(Nc2nc(CC(=O)O)cs2)cc1
[3]
  pIC50: 4.75
[4]
  MIC70: 0.16 µM (≈ 0.0465 µg/mL)
Mus musculus
  AUC/dose: 4.9 µg·h/mL
[10]
  half-life: 3.1 h
[5]
  MIC90: 7.8 µM (≈ 2.27 µg/mL)
[11]
  clearance: 5 mL/min/kg
[6]
  pIC50: 6.82
[2]
  pIC50: 6.82
[7]
  pIC50: 4.04
[8]
  pIC50: 4.25
[9]
  Activity: inactive

## CCCCc1ccc(Nc2nc(C(C)C(=O)O)cs2)cc1 (stereo not drawn)
Mus musculus
  AUC/dose: 4.8 µg·h/mL
[10]
  half-life: 0.9 h
[11]
  clearance: 4 mL/min/kg
[2]
  pIC50: 6.85

## CC(C)(C)c1ccc(Nc2nc(CC(=O)O)cs2)cc1
[3]
  pIC50: < 4.00
[4]
  MIC70: 0.16 µM (≈ 0.0465 µg/mL)
Mus musculus
  AUC/dose: 24.1 µg·h/mL
[10]
  half-life: 1.1 h
[5]
  MIC90: 6.3 µM (≈ 1.83 µg/mL)
[12]
  pIC50: 5.03
[11]
  clearance: 4 mL/min/kg
[6]
  pIC50: 7.15
[2]
  pIC50: 7.15
[7]
  pIC50: < 4.00
[8]
  pIC50: 4.20
[9]
  Activity: inactive
